According to ChEMBL document CHEMBL2331546, “The structure of anthracycline derivatives determines their subcellular localization and cytotoxic activity” (ACS Med Chem Lett, 2013):
pIC50: −log10 of the molar value. Active and inactive are the calls of the source. The rule behind the calls is not given here.

What was measured:
SK-OV-3 = experiment: Cytotoxicity against human SKOV3 cells after 24 hrs by XTT assay; assay type: functional, cell-based; details: SK-OV-3, 24 h
Summary of the method: (§1)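 Cells seeded at ~5 × 10^3 per well, exposed to drug at concentrations up to 60 μM for 24 h; viability read by XTT assay and IC50 values derived.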

[1] = Cytotoxicity against human ES2 cells after 24 hrs by XTT assay; assay type: functional, cell-based; details: ES-2, 24 h; summary of the method: as §1
[2] = Displacement of YOYO1 from phage lambda DNA by FID assay; design: species or system Enterobacteria phage lambda
Summary of the method: (§2)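 Run at 37 °C; each well held 500 ng phage lambda DNA (48 Kb) with either SYBR safe (final dilution 1:10000) or YOYO-1 (one dye molecule per 40 base pairs) and test compound at up to 40 μM; dye fluorescence displacement gave IC50.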

DA-3 [3] = experiment: Cytotoxicity against mouse DA-3 cells assessed as reduction in cell viability at 20 uM after 60 mins by XTT assay; assay type: functional, cell-based
Summary of the method: (§3)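 DA3 cells incubated with 20 μM anthracycline; XTT viability measured after 60, 120 and 180 min of incubation; percentage cell death expressed relative to untreated control cells (set as 100% viability).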

[4] = Cellular uptake in mouse DA-3 cell lysosome at 10 uM after 30 mins by LysoTracker green staining-based confocal microscopic analysis relative to control; assay type: ADME; details: da-3, 0.5 h
[5] = (§4) Cytotoxicity against mouse DA-3 cells assessed as reduction in cell viability at 20 uM after 180 mins by XTT assay relative to control; assay type: functional; summary of the method: as §3
MCF7 = experiment: Cytotoxicity against human MCF7 cells after 24 hrs by XTT assay; assay type: functional, cell-based; details: MCF7, 24 h; summary of the method: as §1
[6] = Cytotoxicity against mouse DA-3 cells after 24 hrs by XTT assay; assay type: functional, cell-based; details: DA-3, 24 h; summary of the method: as §1
[7] = Cellular uptake in mouse DA-3 cell nucleus at 10 uM after 30 mins by DRAQ5 deep red staining-based confocal microscopic analysis relative to control; assay type: ADME; details: da-3, 0.5 h
[8] = Displacement of SYBR from phage lambda DNA by FID assay; design: species or system Enterobacteria phage lambda; summary of the method: as §2
[9] = Cellular uptake in mouse DA-3 cell mitochondria at 10 uM after 30 mins by mitotracker red staining-based confocal microscopic analysis; assay type: ADME; details: da-3, 0.5 h
[10] = Cellular uptake in mouse DA-3 cell cytoplasm at 10 uM after 30 mins by confocal microscopic analysis; assay type: ADME, cell-based; details: da-3, 0.5 h
[11] = Cellular uptake in mouse DA-3 cell lysosome at 10 uM after 30 mins by LysoTracker red staining-based confocal microscopic analysis relative to control; assay type: ADME; details: da-3, 0.5 h
[12] = Cellular uptake in mouse DA-3 cell nucleus at 10 uM after 10 hrs by DRAQ5 deep red staining-based confocal microscopic analysis; assay type: ADME; details: da-3, 10 h
DA-3 [13] = experiment: as §4; assay type: functional; summary of the method: as §3
[14] = Cellular uptake in mouse DA-3 cell mitochondria at 10 uM after 10 hrs by mitotracker red staining-based confocal microscopic analysis; assay type: ADME; details: da-3, 10 h
[15] = tested on: Enterobacteria phage lambda; experiment: Ratio of idarubicin IC50 to compound IC50 for displacement of YOYO1 from phage lambda DNA
[16] = Cellular uptake in mouse DA-3 cell lysosome at 10 uM after 10 hrs by LysoTracker green staining-based confocal microscopic analysis; assay type: ADME; details: da-3, 10 h
[17] = Cytotoxicity against mouse DA-3 cells assessed as reduction in cell viability at 20 uM after 6 hrs by XTT assay relative to control; assay type: functional
[18] = tested on: Enterobacteria phage lambda; experiment: Ratio of doxorubicin IC50 to compound IC50 for displacement of SYBR from phage lambda DNA
[19] = tested on: Enterobacteria phage lambda; experiment: Ratio of idarubicin IC50 to compound IC50 for displacement of SYBR from phage lambda DNA
DA-3 [20] = experiment: Cytotoxicity against mouse DA-3 cells assessed as reduction in cell viability at 20 uM by XTT assay; assay type: functional, cell-based; summary of the method: as §3

| Structure (SMILES) | pIC50 [2] | Drug uptake [4] [%] | Drug uptake [7] | pIC50 [8] | Drug uptake [9] | Drug uptake [10] | Drug uptake [11] [%] | Ratio IC50 [15] | pIC50 (SK-OV-3) | pIC50 [1] | Activity (DA-3 [3]) | Activity [5] [%] | pIC50 (MCF7) | pIC50 [6] | also measured |
| --- | --- | --- | --- | --- | --- | --- | --- | --- | --- | --- | --- | --- | --- | --- | --- |
| Cc1c(O)c2c(c(O)c1CO[C@H]1C[C@H](N)[C@@H](O)[C@H](C)O1)C(=O)c1ccccc1C2=O | < 4.40 |  | Not Active | < 4.40 | Not Active | Active | 84.48 |  | 4.79 | 4.75 |  |  | 4.76 | 4.76 |  |
| C[C@@H]1O[C@@H](OCc2cc(O)c3c(c2)C(=O)c2cccc(O)c2C3=O)C[C@H](N)[C@H]1O | < 4.40 |  | Not Active | < 4.40 | Not Active | Active | 67.12 |  | 4.95 | 5.17 | Active | 100 | 4.63 | 5.10 |  |

Second part, led by results:

| pIC50 [2] | Drug uptake [4] [%] | Drug uptake [7] | pIC50 [8] | Drug uptake [9] | Drug uptake [10] | Drug uptake [11] [%] | Ratio IC50 [15] | Structure (SMILES) | pIC50 (SK-OV-3) | pIC50 [1] | Activity (DA-3 [3]) | Activity [5] [%] | pIC50 (MCF7) | pIC50 [6] | also measured |
| --- | --- | --- | --- | --- | --- | --- | --- | --- | --- | --- | --- | --- | --- | --- | --- |
| 6.08 | 83.19 | Not Active | 6.85 |  |  |  |  | COc1cccc2c1C(=O)c1c(O)c3c(c(O)c1C2=O)C[C@@](O)(C(C)=O)C[C@@H]3O[C@H]1C[C@H](N)[C@H](O)[C@H](C)O1 [DAUNORUBICIN] | 4.69 | 4.59 | Active | 80 | 4.47 | 5.72 |  |
| 6.22 | 27.55 | 41.43% | 6.14 | Not Active |  |  | 3 | COc1cccc2c1C(=O)c1c(O)c3c(c(O)c1C2=O)C[C@@](O)(C(=O)CO)C[C@@H]3O[C@H]1C[C@H](N)[C@H](O)[C@H](C)O1 [DOXORUBICIN] | 4.25 | < 4.22 |  |  | < 4.22 | 5.40 | Drug uptake [12]: Active; Activity (DA-3 [13]): inactive; Drug uptake [14]: Active; Drug uptake [16]: Active; Activity [17]: 12% |
| 5.71 | 83.2 |  | 6.05 | Not Active |  |  | 3 | CC(=O)[C@]1(O)Cc2c(O)c3c(c(O)c2[C@@H](O[C@H]2C[C@H](N)[C@H](O)[C@H](C)O2)C1)C(=O)c1ccccc1C3=O [IDARUBICIN] | 5.35 | 5.49 |  |  | 5.14 | 5.64 | Ratio IC50 [18]: 5; Ratio IC50 [19]: 5; Activity (DA-3 [20]): Active |
